In the array DNA melting data of Ke et al. (doi:10.1101/2024.01.08.574731) one finds Tm and folding enthalpy data, which are given here for 37 sequences.

Data set [1] in a line: melting temperature; fluorescence melt of hairpins on a sequencing array, two-state fit, raised by 9.35 °C to match UV melts. The conditions noted are these: sodium 0.088 M. The method in brief: (§1)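 In 50 mM Na-HEPES pH 8.0 containing 25 mM NaCl, hairpins from the library on a sequenced MiSeq flow cell were imaged for Cy3 fluorescence at 2.5 °C steps up to 60 °C, with Cy3 and quencher oligos annealed. After normalisation to pre-quench Cy3 and to control constructs, two-state fits with bootstrapping gave melting temperature and folding enthalpy. Four replicates were combined by inverse-variance weighting, and fitted temperatures were shifted up by 9.35 °C to match UV melts.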

Data set [2] in a line: folding enthalpy; higher = less favourable; fluorescence melt of hairpins on a sequencing array, two-state fit. Particulars: sodium 0.088 M. The method in brief:
as §1

GATCACCCTCGTGATC ((((((....)))))): the Tm in data set [1] is 55.8 °C. For the same sequence, the folding enthalpy in data set [2] was -43.6 kcal/mol.

For the sequence GATCGATGGCTCGATC ((((((....)))))), the Tm in data set [1] was 50.2 °C. For the same sequence, the folding enthalpy in data set [2] was -34 kcal/mol.

Regarding GTAATGTCGAAAGACTAC (((..(((....)))))), in data set [1], the Tm was determined as 28.8 °C. Besides, the folding enthalpy in data set [2] was -11.7 kcal/mol.

In the case of GATCTTAACAAAGATC ((((((....)))))), the Tm in data set [1] came to 42.5 °C. In addition, the folding enthalpy in data set [2] was -33 kcal/mol.

With GATCGGTAACCGATC ((((((...)))))), the Tm in data set [1] was 56.1 °C. In addition, in data set [2], the folding enthalpy was -35.5 kcal/mol.

GCGGGCGAAAGCCTCCGC ((((((....)))..))): the Tm in data set [1] amounted to 53.3 °C. Also, the folding enthalpy in data set [2] was -25.8 kcal/mol.

Take GGTGCCGAAAGGCTGACC ((((((....)))..))): the Tm in data set [1] was 46.8 °C. Further, in data set [2], the folding enthalpy is -13.9 kcal/mol.

Consider GATCACCGGGTGATC ((((((...)))))), for which the Tm in data set [1] was 55 °C. Also, the folding enthalpy in data set [2] was -30.8 kcal/mol.

GTCGTCGAAAGACGGGAC ((((((....)))..))): in data set [1], the Tm is 41.4 °C. Moreover, in data set [2], the folding enthalpy is -10.3 kcal/mol.

As to GATCAGGCACCTGATC ((((((....)))))), in data set [1], the Tm came to 55.4 °C. Besides, in data set [2], the folding enthalpy was -41.7 kcal/mol.

As for GTAGACGAAAGTCGTAC ((((((....))).))), the Tm in data set [1] was found to be 49.9 °C. For the same sequence, the folding enthalpy in data set [2] is -23.6 kcal/mol.

Turning to GATCGAAGTCTCGATC ((((((....)))))), the Tm in data set [1] was 49.2 °C. Further, in data set [2], the folding enthalpy is -35.1 kcal/mol.

Regarding GGCTAGGCGAAAGCCGCC (((..(((....)))))), in data set [1], the Tm stood at 60.8 °C. In data set [2], the folding enthalpy is -15 kcal/mol.

For the sequence GAGATCGAAAGATCTC ((((((....)))))), the Tm in data set [1] came to 63.2 °C. The folding enthalpy in data set [2] is -38.2 kcal/mol.

On to GTCTTCGAAAGAATGGAC ((((((....)))..))), for which the Tm in data set [1] worked out at 27.2 °C. Also, the folding enthalpy in data set [2] is -14.9 kcal/mol.

Consider GATCCTCGGAAGGATC ((((((....)))))), for which the Tm in data set [1] was 50.2 °C. Further, the folding enthalpy in data set [2] is -34.4 kcal/mol.

Consider GACGGTGGAAACACCATC ((.((((....)))).)), for which, in data set [1], the Tm worked out at 36.5 °C. In data set [2], the folding enthalpy was -16.2 kcal/mol.

For GATCGGGAACCGATC ((((((...)))))), in data set [1], the Tm is 68.4 °C. The folding enthalpy in data set [2] is -36 kcal/mol.

As for GTACACGAAAGTGATTAC ((((((....)))..))), the Tm in data set [1] was 27.4 °C. The folding enthalpy in data set [2] was -14.6 kcal/mol.

GGTGCCGAAAGGCCGACC ((((((....)))..))): the Tm in data set [1] was determined as 41.9 °C. Besides, the folding enthalpy in data set [2] was -14.1 kcal/mol.

On to GGTTGGCGAAAGCCACC (((.(((....)))))), for which the Tm in data set [1] is 57.7 °C. Also, the folding enthalpy in data set [2] is -16.5 kcal/mol.

For GGCTGGAAACAGCC (((((....))))), the Tm in data set [1] amounted to 67.5 °C. In addition, in data set [2], the folding enthalpy was -30.9 kcal/mol.

As for GGAAGGAAACTTCC (((((....))))), the Tm in data set [1] was found to be 46 °C. Also, the folding enthalpy in data set [2] is -24.1 kcal/mol.

For GGAAAGACGAAAGTCTCC (((..(((....)))))), in data set [1], the Tm was determined as 36.4 °C. Moreover, in data set [2], the folding enthalpy was -14.5 kcal/mol.

In the case of GGTTCTGAAAAGAACC ((((((....)))))), the Tm in data set [1] worked out at 59.2 °C. Also, in data set [2], the folding enthalpy was -33.3 kcal/mol.

Regarding GATCTAGCGTAGATC ((((((...)))))), in data set [1], the Tm amounted to 37.7 °C. Also, in data set [2], the folding enthalpy was -29.1 kcal/mol.

Turning to GCGTAGAACGC ((((...)))), the Tm in data set [1] was 54.6 °C. The folding enthalpy in data set [2] was -23.7 kcal/mol.

GCGCGTACGAAAGTACGC (((..(((....)))))): the Tm in data set [1] amounted to 63.2 °C. Also, the folding enthalpy in data set [2] was -6.65 kcal/mol.

In the case of GATCAGCATCTGATC ((((((...)))))), in data set [1], the Tm amounted to 46.7 °C. In addition, the folding enthalpy in data set [2] was -34.2 kcal/mol.

Regarding GACACCCGAAAGGGAGTC (((.(((....))).))), the Tm in data set [1] was found to be 57.5 °C. For the same sequence, the folding enthalpy in data set [2] was -29.6 kcal/mol.

As to GATGTCGGAAACAACATC (((((.(....).))))), the Tm in data set [1] is 35.7 °C. Also, the folding enthalpy in data set [2] was -28.9 kcal/mol.

Regarding GTCTCCGAAAGGAAGGAC ((((((....)))..))), the Tm in data set [1] stood at 36.2 °C. The folding enthalpy in data set [2] was -16.5 kcal/mol.

Consider GCACACGGAAACGCATGC (((..((....))..))), for which the Tm in data set [1] came to 26.4 °C. Also, the folding enthalpy in data set [2] is -12.7 kcal/mol.

GATTGCCCGAAAGGGATC (((..(((....)))))): the Tm in data set [1] amounted to 25.8 °C. The folding enthalpy in data set [2] is -7.39 kcal/mol.

GTTACTGGAAACGGTAAC (((((.(....).))))): the Tm in data set [1] is 43.9 °C. The folding enthalpy in data set [2] was -32.2 kcal/mol.

Turning to GTGAACGGAAACATTCAC (((((.(....).))))), in data set [1], the Tm came to 35.4 °C. Further, the folding enthalpy in data set [2] was -31.7 kcal/mol.

Consider GTGTTCTCGAAAGAGCAC (((..(((....)))))), for which, in data set [1], the Tm came to 41.8 °C. For the same sequence, in data set [2], the folding enthalpy was -24.7 kcal/mol.
